Experimental data taken from publication PMC5116011 (The Journal of antibiotics, 2016).
Values after ≈ are worked out from the molar mass of the structure shown. Where two headings read alike, the source gives them in different places.

Key:
P. aeruginosa PA01 = experiment: MIC, microbroth dilution in Mueller-Hinton broth; assay type: cell-based, Pseudomonas aeruginosa; conditions: for MIC PA MH+BP/CCCP / MIC PA +: P. aeruginosa PA01; for MIC PA MH+BP/CCCP: MH broth with 30 µg/ml 2,2′-bipyridyl and 50 µg/ml CCCP; for MIC PA +: with clavulanic acid (6µg/ml); for MIC: Pseudomonas aeruginosa
E. coli BW25113 = experiment: MIC, microbroth dilution in Mueller-Hinton broth; assay type: cell-based, Escherichia coli; conditions: for MIC EC MH+BP/CCCP: MH broth with 30 µg/ml 2,2′-bipyridyl and 50 µg/ml CCCP; for MIC EC +: with clavulanic acid (6µg/ml); for MIC: Escherichia coli, BW25113, read-out: MIC EC, E. coli BW25113
P. vulgaris ATCC 33420 = experiment: MIC, microbroth dilution in Mueller-Hinton broth; assay type: cell-based; conditions: Proteus vulgaris, ATCC33420, read-out: MIC PV
B. anthracis sterne = experiment: microbe, parasite or virus in culture; assay type: cell-based; conditions: Bacillus anthracis, read-out: MIC BA
S. pneumoniae R6 = experiment: MIC, microbroth dilution in Mueller-Hinton broth; assay type: cell-based; conditions: Streptococcus pneumoniae, R6, read-out: MIC SP
In short: (§1)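 CLSI broth microdilution in cation-adjusted Mueller-Hinton broth. Inocula were grown from MH agar colonies in MH broth, with a final inoculum of 10^5 CFU/ml. Test compound final range was 200–0.2 µg/ml, incubated 37°C for 18–20 h. MIC was the lowest concentration preventing visible growth. Runs were at least duplicate, and the mean MIC was reported.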

P. mirabilis ATCC 25933 = experiment: MIC, microbroth dilution in Mueller-Hinton broth; assay type: cell-based; conditions: Proteus mirabilis, ATCC25933, read-out: MIC PM
[1] = test system: S. aureus -ATCC29213 (MSSA); experiment: MIC, microbroth dilution in Mueller-Hinton broth; assay type: cell-based; conditions: Staphylococcus aureus, read-out: MIC MSSA
In short: as §1

S. aureus NRS 70 (MRSA) = experiment: MIC, microbroth dilution in Mueller-Hinton broth; assay type: cell-based; conditions: Staphylococcus aureus, MRSA|NRS70, read-out: MIC MRSA
In short: as §1

S. pyogenes ATCC700294 = experiment: MIC, microbroth dilution in Mueller-Hinton broth; assay type: cell-based; conditions: Streptococcus pyogenes, ATCC700294, read-out: MIC SPy
In short: as §1

E. faecalis ATCC33186 = experiment: MIC, microbroth dilution in Mueller-Hinton broth; assay type: cell-based; conditions: Enterococcus faecalis, ATCC33186, read-out: MIC EF
In short: as §1

[2] = test system: E. coli BW25113 ΔtolC derivative JW5503-1; experiment: MIC, microbroth dilution in Mueller-Hinton broth; assay type: cell-based, Escherichia coli; conditions: for MIC: Escherichia coli
[3] = test system: E. coli BW25113 ΔampC derivative JW4111-2; assay type: cell-based, Escherichia coli; conditions: for MIC: Escherichia coli, BW25113, read-out: MIC ECΔampC −
B. subtilis ATCC23857 = experiment: MIC, microbroth dilution in Mueller-Hinton broth; assay type: cell-based; conditions: Bacillus subtilis, ATCC23857, read-out: MIC BS
In short: as §1

[4] = test system: E. coli ATCC 35218 (Low-level TEM-1); experiment: MIC with and without clavulanic acid; assay type: cell-based; conditions: with clavulanic acid (6 µg/ml)
In short: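 Mueller-Hinton broth microdilution per CLSI, run in parallel without and with the β-lactamase inhibitor clavulanic acid (6 µg/ml). MH-broth-grown inoculum was at 10^5 CFU/ml final, with test compound at 200–0.2 µg/ml final. Incubation was 37°C, 18–20 h, and the visible-growth endpoint was read. At least duplicate determinations; the mean MIC was reported.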

[5] = BW25113, read-out: MIC ECΔtolC MH
[6] = BW25113, read-out: MIC ECΔtolC MH+BP

| SMILES | MIC PA MH+BP/CCCP (P. aeruginosa PA01) [µg/mL] | MIC PA + (P. aeruginosa PA01) [µg/mL] | MIC (P. aeruginosa PA01; PA01, read-out: MIC PA) [µg/mL] | MIC (P. aeruginosa PA01; PA01, read-out: MIC PA MH) [µg/mL] | MIC (P. aeruginosa PA01; PA01, read-out: MIC PA MH+BP) [µg/mL] | MIC (P. aeruginosa PA01; PA01, read-out: MIC PA MH+CCCP) [µg/mL] | MIC EC MH+BP/CCCP (E. coli BW25113; E. coli BW25113) [µg/mL] | MIC EC + (E. coli BW25113; E. coli BW25113) [µg/mL] | MIC (E. coli BW25113; Mueller-Hinton broth (Table 2)) [µg/mL] | MIC (P. vulgaris ATCC 33420) [µg/mL] | MIC (B. anthracis sterne) [µg/mL] | MIC (S. pneumoniae R6) [µg/mL] | MIC (P. mirabilis ATCC 25933) [µg/mL] | MIC [1] [µg/mL] | MIC (S. aureus NRS 70 (MRSA)) [µg/mL] | MIC (S. pyogenes ATCC700294) [µg/mL] | MIC (E. faecalis ATCC33186) [µg/mL] | MIC ([2]; BW25113, read-out: MIC ECΔtolC) [µg/mL] | MIC [2, 5] [µg/mL] | MIC [2, 6] [µg/mL] | other results |
| --- | --- | --- | --- | --- | --- | --- | --- | --- | --- | --- | --- | --- | --- | --- | --- | --- | --- | --- | --- | --- | --- |
| CC(C)(C)Oc1ccc(CC2NC(=O)C(C(=O)NC(C(=O)NC3C(=O)N4C3SC(C)(C)C4C(=O)O)c3ccccc3)=C2O)cc1 (stereo not drawn) [Compound 1905] | 0.78 (≈ 1.23 µM) | 12.5 | 25 (≈ 39.3 µM) | 25 (≈ 39.3 µM) | 6.25 (≈ 9.82 µM) | 3.13 (≈ 4.92 µM) | 6.25 (≈ 9.82 µM) | 12.5 | 25 (≈ 39.3 µM) | 50 (≈ 78.5 µM) | 3.13 (≈ 4.92 µM) | < 0.2 | 25 (≈ 39.3 µM) | 0.78 (≈ 1.23 µM) | 50 (≈ 78.5 µM) | 0.78 (≈ 1.23 µM) | 50 (≈ 78.5 µM) | 6.25 (≈ 9.82 µM) | 6.25 (≈ 9.82 µM) | 1.56 (≈ 2.45 µM) | MIC (P. aeruginosa PA01; PA01, read-out: MIC PA −): 25 µg/mL (≈ 39.3 µM); MIC ECΔtolC MH+BP/CCCP [2]: 0.78 µg/mL (≈ 1.23 µM); MIC ECΔtolC MH+CCCP [2]: 1.56 µg/mL (≈ 2.45 µM); MIC ECΔampC + [3]: 12.5 µg/mL; MIC (B. subtilis ATCC23857): 3.13 µg/mL (≈ 4.92 µM) |
| CC1(C)SC2C(NC(=O)C(NC(=O)C3=C(O)C(Cc4ccc(F)cc4)NC3=O)c3ccccc3)C(=O)N2C1C(=O)O (stereo not drawn) [Compound 2782] | 12.5 (≈ 21.5 µM) | 12.5 | 25 (≈ 42.9 µM) | 25 (≈ 42.9 µM) | 25 (≈ 42.9 µM) | 12.5 (≈ 21.5 µM) | 3.13 (≈ 5.37 µM) | 3.13 | 25 (≈ 42.9 µM) | 12.5 (≈ 21.5 µM) | 3.13 (≈ 5.37 µM) | 0.39 (≈ 0.669 µM) | 12.5 (≈ 21.5 µM) | 0.39 (≈ 0.669 µM) | 12.5 (≈ 21.5 µM) | 0.78 (≈ 1.34 µM) | 6.25 (≈ 10.7 µM) | 1.56 (≈ 2.68 µM) | 1.56 (≈ 2.68 µM) | 3.13 (≈ 5.37 µM) | MIC ATCC 35218 (Low-level TEM-1) + CLV [4]: 25 µg/mL; MIC ECΔtolC MH+BP/CCCP [2]: 1.56 µg/mL (≈ 2.68 µM); MIC ECΔtolC MH+CCCP [2]: 1.56 µg/mL (≈ 2.68 µM); MIC [3]: 6.25 µg/mL (≈ 10.7 µM); MIC ECΔampC + [3]: 3.13 µg/mL; MIC (B. subtilis ATCC23857): 1.56 µg/mL (≈ 2.68 µM) |
| CC(C)C1NC(=O)C(C(=O)NC(C(=O)NC2C(=O)N3C2SC(C)(C)C3C(=O)O)c2ccccc2)=C1O (stereo not drawn) [Compound 2744] | 25 (≈ 48.4 µM) | 25 | 25 (≈ 48.4 µM) | 25 (≈ 48.4 µM) | 50 (≈ 96.8 µM) | 12.5 (≈ 24.2 µM) | 25 (≈ 48.4 µM) | 25 | 100 (≈ 194 µM) | 12.5 (≈ 24.2 µM) | 6.25 (≈ 12.1 µM) | 0.39 (≈ 0.755 µM) | 12.5 (≈ 24.2 µM) | 1.56 (≈ 3.02 µM) | 25 (≈ 48.4 µM) | 0.78 (≈ 1.51 µM) | 12.5 (≈ 24.2 µM) | 3.13 (≈ 6.06 µM) | 3.13 (≈ 6.06 µM) | 3.13 (≈ 6.06 µM) | MIC (P. aeruginosa PA01; PA01, read-out: MIC PA −): 25 µg/mL (≈ 48.4 µM); MIC ECΔtolC MH+BP/CCCP [2]: 0.78 µg/mL (≈ 1.51 µM); MIC ECΔtolC MH+CCCP [2]: 1.56 µg/mL (≈ 3.02 µM); MIC ECΔampC + [3]: 12.5 µg/mL; MIC (B. subtilis ATCC23857): 3.13 µg/mL (≈ 6.06 µM) |
| CC1(C)SC2C(NC(=O)C(NC(=O)C3=C(O)C(Cc4ccc(O)cc4)NC3=O)c3ccccc3)C(=O)N2C1C(=O)O (stereo not drawn) [Compound 2918] | 6.25 (≈ 10.8 µM) | 6.25 | 50 (≈ 86.1 µM) | 50 (≈ 86.1 µM) | 25 (≈ 43.1 µM) | 6.25 (≈ 10.8 µM) | 6.25 (≈ 10.8 µM) | 12.5 | 6.25 to 12.5 (≈ 10.8 to 21.5 µM) | 6.25 (≈ 10.8 µM) | 6.25 (≈ 10.8 µM) | 0.39 (≈ 0.672 µM) | 6.25 (≈ 10.8 µM) | 0.78 (≈ 1.34 µM) | 50 (≈ 86.1 µM) | 1.56 (≈ 2.69 µM) | 25 (≈ 43.1 µM) | 6.25 (≈ 10.8 µM) | 1.56 (≈ 2.69 µM) | 1.56 (≈ 2.69 µM) | MIC EC (E. coli BW25113; E. coli BW25113, Mueller-Hinton broth (Table 2)): 6.25 µg/mL (≈ 10.8 µM); MIC ECΔtolC MH+BP/CCCP [2]: 0.78 µg/mL (≈ 1.34 µM); MIC ECΔtolC MH+CCCP [2]: 0.78 µg/mL (≈ 1.34 µM); MIC ECΔampC + [3]: 6.25 µg/mL; MIC (B. subtilis ATCC23857): 3.13 µg/mL (≈ 5.39 µM) |
| CC1(C)SC2C(NC(=O)C(NC(=O)C3=C(O)C4(CC4)NC3=O)c3ccccc3)C(=O)N2C1C(=O)O (stereo not drawn) [Compound 2833] | 12.5 (≈ 25 µM) | 6.25 | 25 (≈ 49.9 µM) | 25 (≈ 49.9 µM) | 25 (≈ 49.9 µM) | 12.5 (≈ 25 µM) | 6.25 (≈ 12.5 µM) | 12.5 | 100 (≈ 200 µM) | 100 (≈ 200 µM) | 1.56 (≈ 3.12 µM) | < 0.2 | 6.25 (≈ 12.5 µM) | < 0.2 | 25 (≈ 49.9 µM) | 0.78 (≈ 1.56 µM) | 12.5 (≈ 25 µM) | 3.13 (≈ 6.25 µM) | 3.13 (≈ 6.25 µM) | 1.56 (≈ 3.12 µM) | MIC ECΔtolC MH+BP/CCCP [2]: 0.78 µg/mL (≈ 1.56 µM); MIC ECΔtolC MH+CCCP [2]: 1.56 µg/mL (≈ 3.12 µM); MIC [3]: 12.5 µg/mL (≈ 25 µM); MIC ECΔampC + [3]: 6.25 µg/mL; MIC (B. subtilis ATCC23857): 0.39 µg/mL (≈ 0.779 µM) |
